Test results reported in article PMC4677462 (Organic & biomolecular chemistry, 2012).
Each block holds one molecule with its values, some of them ahead of it.

Legend:
HIF-1α [1] = test: HIF-1α stabilisation immunoblot in RCC4/VHL cells; format: cell-based, human; details: 200 μM and 1mM
[2] = molecular target: catalytic domain of PHD2 (residues 181-426) (Homo sapiens, UniProt Q9GZT9); test: Non-denaturing ESI-MS binding to PHD2 in presence of Fe; details: standard conditions; for ESI-MS competition with NOG for binding to PHD2: equimolar NOG; for PHD2-iron-compound complex formation / binding of a second iron in ESI-MS: 2 equiv. Fe(II), 1 equiv. compound
PHD2 = PHD2 (Homo sapiens, UniProt Q9GZT9); test: AlphaScreen PHD2 inhibition assay; format: biochemical; details: 10μM and 300μM of compounds
HIF-1α [3] = test: HIF-1α stabilisation immunoblot in Hep3B cells; format: cell-based, human; details: for HIF-1α stabilization / HIF-1α stabilization in presence of Fe(II) / Cell-based activity HIF-1α Induction: Hep3B cells, 6 h; for HIF-1α stabilization: absence of added Fe(II); for HIF-1α stabilization in presence of Fe(II): equimolar amount of Fe(II); for Cell-based activity HIF-1α Induction: methyl or ethyl esters (numbers in parentheses) tested, 0.1 mM and 1 mM
Outline: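 Confluent human Hep3B hepatoma cells given methyl or ethyl ester forms of test compounds (100 mM DMSO stock) for 6 h under normoxia. Fe(II) experiments added equimolar Fe(II) either at the start or for the final 2 h, with DFO and DMOG as comparators. Whole-cell lysate immunoblots probed with mouse anti-HIF-1α (clone 54).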

[4] = test system: HIF prolyl and asparaginyl hydroxylases; test: HIF-1α prolyl; format: cell-based, human; details: RCC4 cells, 1 mM and 2 mM
Outline: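 VHL-defective RCC4 renal carcinoma cells carrying empty vector (RCC4/VA), which cannot degrade HIF-1α by the proteasome, grown to confluence and treated 5 h with test compound from 100 mM DMSO stock. Whole-cell lysate immunoblots probed with Hyp564- and HyAsn803-specific antibodies. Signals normalised to HIF-1α band intensity, with β-tubulin/β-actin as loading controls. DMSO negative and DMOG positive controls.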

catalytic domain of PHD2 (residues 181-426), sequence (Q9GZT9 181-426): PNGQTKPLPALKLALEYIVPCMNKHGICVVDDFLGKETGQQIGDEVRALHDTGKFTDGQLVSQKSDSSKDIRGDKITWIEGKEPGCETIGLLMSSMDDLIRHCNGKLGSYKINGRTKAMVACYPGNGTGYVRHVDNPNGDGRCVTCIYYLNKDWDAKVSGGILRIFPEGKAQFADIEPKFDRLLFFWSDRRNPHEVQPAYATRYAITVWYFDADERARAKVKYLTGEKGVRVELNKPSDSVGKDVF
PHD2, sequence (Q9GZT9 181-426): as above

Compound: O=C(O)/C=C/C(=O)NNC(=O)c1cc2ccccc2cn1 [Compound 14]
HIF-1α upregulation (HIF-1α [1]): almost no HIF-1α induction

Compound: O=C(O)/C=C/C(=O)NNC(=O)c1cccnc1 [Compound 9]
ESI-MS competition with NOG for binding to PHD2 [2]: compete effectively with NOG for binding to PHD2

PHD2-iron-compound complex formation / binding of a second iron in ESI-MS [2]: only bound to one iron
Compound: O=C(O)/C=C/C(=O)NNC(=O)c1ccccn1 [Compound 5]
HIF-1α upregulation (HIF-1α [1]): upregulated HIF-1α, but to a lesser extent than its ester

PHD2 inhibition in initial two-concentration screening (PHD2): weak PHD2 inhibitors
Compound: O=C(O)/C=C\C(=O)NNC(=O)c1ccccn1 [Compound 4]

Compound: O=C(O)CCC(=O)NNC(=O)c1cc2ccccc2cn1 [Compound 11]
ESI-MS competition with NOG for binding to PHD2 [2]: compete effectively with NOG for binding to PHD2 | HIF-1α levels, free carboxylate compounds (HIF-1α [3]; human hepatoma Hep3B cells, free acid form): did not up-regulate HIF-1α levels

Compound: COC(=O)CNC(=O)C(=O)OC [DMOG, Dimethyloxalyl glycine]
Inhibition of HIF prolyl-hydroxylation [4]: only partially inhibited | HIF-1α stabilization (HIF-1α [3]): induced HIF-1α stabilization | HIF-1α stabilization in presence of Fe(II) (HIF-1α [3]): reduction in HIF-1α stabilization | Cell-based activity HIF-1α Induction (HIF-1α [3]): Active

Compound: O=C(O)CNC(=O)c1nc(Cl)c2ccccc2c1O [BIQ, 2-(1-chloro-4-hydroxyisoquinoline-3-carboxamido)acetic acid]
Cell-based activity HIF-1α Induction (HIF-1α [3]): Active

Compound: CC(=O)N(O)CCCCCNC(=O)CCC(=O)N(O)CCCCCNC(=O)CCC(=O)N(O)CCCCCN [DFO, deferoxamine]
HIF-1α stabilization (HIF-1α [3]): induced HIF-1α stabilization | HIF-1α stabilization in presence of Fe(II) (HIF-1α [3]): HIF-1α stabilization was not observed

PHD2 inhibition in initial two-concentration screening (PHD2): weak PHD2 inhibitors | PHD2-iron-compound complex formation / binding of a second iron in ESI-MS [2]: formed a two-iron complex with PHD2
Compound: O=C(O)CCCC(=O)NNC(=O)c1ccccn1 [Compound 2]
